As a reminder, the efflux ratio is the permeability from basolateral to apical divided by that in the opposite direction, in the common usage. One may read the Papp A→B as how fast a substance crosses the layer from the apical side. In general, Papp B→A refers to the apparent permeability from the basolateral to the apical side of a cell layer. What is called bioavailability is dose-corrected exposure relative to a reference, in per cent. Read a low bioavailability as little systemic uptake. A word on the pKa: it is the negative logarithm of the acid dissociation constant. High values mean a weaker acid or stronger base, low ones a stronger acid or weaker base. The term Km denotes the concentration of substrate that gives half-maximal velocity. Broadly, the Cmax is the maximum level reached in the sampled fluid or tissue.

SMILES strings stand for the structures.

The values that follow come from ChEMBL document CHEMBL3526038, “The role of a basolateral transporter in rosuvastatin transport and its interplay with apical breast cancer resistance protein in polarized cell monolayer systems” (Drug Metab Dispos, 2012).

Data set [1] deals with BCRP. As to the kind of experiment: Efflux ratio of apparent permeability from basolateral to apical over apical to basolateral side of MDCK cells overexpressing BCRP at 2 uM after 60 to 120 mins. As to conditions: dog. The class given is ADME, cell-based, Canis lupus familiaris. In a few lines: (§1)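 Monolayers on collagen-coated polycarbonate Transwells (0.4 μm pores), seeded at 60,000 cells/cm². Caco-2 were used at 21-28 days (TEER > 450 Ω·cm²); BCRP-MDCK at 7-11 days (TEER > 1200 Ω·cm²), stably expressing human ABCG2 R482 under neomycin selection. Rosuvastatin 2 μM in HBSSg pH 7.4 was dosed apically or basolaterally at 37°C. Samples were taken at 60 and 120 min for LC-MS/MS. Papp was determined; ER = Papp B-to-A / Papp A-to-B; triplicate.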

Data set [2] in a line: Efflux ratio of apparent permeability from basolateral to apical over apical to basolateral side of MDCK cells at 2 uM after 60 to 120 mins. As to conditions: dog. The class given is ADME, cell-based, Canis lupus familiaris. In a few lines: as §1
The nature of data set [3]: Apparent permeability from apical to basolateral side of human Caco2 cells at 2 uM after 60 to 120 mins. The conditions noted are these: Caco-2. Type of data set: ADME, cell-based. In a few lines:
as §1
In general terms: Caco-2 cells form a polarised layer with tight junctions and transporters.

Data set [4] in a line: Apparent permeability from basolateral to apical side of MDCK cells at 2 uM after 60 to 120 mins. The class given is ADME, cell-based, Canis lupus familiaris. The conditions noted are these: dog. In a few lines:
as §1

Data set [5] is described as follows: Apparent permeability from basolateral to apical side of human Caco2 cells at 2 uM after 60 to 120 mins. The class given is ADME, cell-based. As to conditions: Caco-2. In a few lines: as §1
Data set [6] has as its system BCRP. As to the kind of experiment: Apparent permeability from basolateral to apical side of MDCK cells overexpressing BCRP at 2 uM after 60 to 120 mins. As to conditions: dog. The class given is ADME, cell-based, Canis lupus familiaris. In a few lines:
as §1

Data set [7] relates to BCRP. As to the kind of experiment: Apparent permeability from apical to basolateral side of MDCK cells overexpressing BCRP at 2 uM after 60 to 120 mins. The class given is ADME, cell-based, Canis lupus familiaris. As to conditions: dog. In a few lines: as §1
The nature of data set [8]: Efflux ratio of apparent permeability from basolateral to apical over apical to basolateral side of human Caco2 cells at 2 uM after 60 to 120 mins. The class given is ADME, cell-based. As to conditions: Caco-2. In a few lines:
as §1

Data set [9] is described as follows: Apparent permeability from apical to basolateral side of MDCK cells at 2 uM after 60 to 120 mins. Type of data set: ADME, cell-based, Canis lupus familiaris. The conditions noted are these: dog. In a few lines:
as §1

The nature of data set [10]: Activity at OSTalpha/OSTbeta in human Caco2 cells assessed as drug transport from apical to basolateral side at 50 uM in presence of 10 uM taurolithocholate relative to control. Type of data set: ADME, cell-based. The conditions noted are these: caco-2, 50 µM. In a few lines: (§2)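 Caco-2 monolayers (21-28 days, TEER > 450 Ω·cm²). Rosuvastatin 50 μM was dosed apically with 10 μM atenolol as a low-permeability marker, in HBSSg/MES at pH 5.5. Basolateral buffer was HBSSg/HEPES pH 7.4, with or without tauroolithocholate (10, 50 or 100 μM). Incubated at 37°C. Basolateral samples were taken at 15, 30 and 60 min and measured by LC-MS/MS. Efflux was normalised to BCA protein and expressed as % control; triplicate.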

A short description of data set [11]: Oral bioavailability in human at 40 mg. The class given is ADME, organism-based. The conditions noted are these: in vivo.
A short description of data set [12]: Activity at OSTalpha/OSTbeta in human Caco2 cells assessed as drug transport from basolateral to apical side at 2 uM in presence of chenodoxycholate relative to control. Type of data set: ADME, cell-based. As to conditions: caco-2, 2 µM.
Data set [13] can be described thus: Activity at OSTalpha/OSTbeta in human Caco2 cells assessed as drug transport from basolateral to apical side at 2 uM in presence of indomethacin relative to control. The class given is ADME, cell-based. As to conditions: caco-2, 2 µM.
The nature of data set [14]: Activity at OSTalpha/OSTbeta in human Caco2 cells assessed as drug transport from basolateral to apical side at 2 uM in presence of digoxin relative to control. Type of data set: ADME, cell-based. As to conditions: caco-2, 2 µM.
A short description of data set [15]: Activity at OSTalpha/OSTbeta in human Caco2 cells assessed as drug transport from basolateral to apical side at 2 uM in presence of spironolactone relative to control. The class given is ADME, cell-based. The conditions noted are these: caco-2, 2 µM.
Data set [16] is described as follows: Activity at OSTalpha/OSTbeta in human Caco2 cells assessed as drug transport from basolateral to apical side at 2 uM in presence of dehydroepiandrosterone sulfate relative to control. Type of data set: ADME, cell-based. As to conditions: caco-2, 2 µM.
Data set [17] is described as follows: Partition coefficient, pKa of the compound. Type of data set: physicochemical. The conditions noted are these: octanol/water.
Data set [18] in a line: Activity at OSTalpha/OSTbeta in human Caco2 cells assessed as drug transport from basolateral to apical side at 2 uM in presence of probenecid relative to control. As to conditions: caco-2, 2 µM. The class given is ADME, cell-based.
Data set [19] is described as follows: Activity at OSTalpha/OSTbeta in human Caco2 cells assessed as drug transport from basolateral to apical side at 2 uM in presence of rifamycin relative to control. The class given is ADME, cell-based. The conditions noted are these: caco-2, 2 µM.
Data set [20] in a line: Activity at OSTalpha/OSTbeta in human Caco2 cells assessed as drug transport from apical to basolateral side at 50 uM in presence of 50 uM taurolithocholate relative to control. The class given is ADME, cell-based. As to conditions: caco-2, 50 µM. In a few lines: as §2
Data set [21] is described as follows: Cellular uptake in human Caco2 cells after 30 mins by Michaelis-Menten equation analysis. Type of data set: ADME, cell-based, Caco-2. In a few lines:
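Caco-2 monolayers (21-28 days). Rosuvastatin at various concentrations was dosed basolaterally in HBSSg pH 7.4 and incubated 30 min at 37°C. Apical samples and ice-cold-washed, acetonitrile-lysed cells were analysed by LC-MS/MS. Total uptake was fitted by nonlinear regression to saturable plus nonsaturable components to give Km; mean ± S.D., n = 3.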

A short description of data set [22]: Activity at OSTalpha/OSTbeta in human Caco2 cells assessed as drug transport from basolateral to apical side at 2 uM in presence of estrone 3-sulfate relative to control. The class given is ADME, cell-based. As to conditions: caco-2, 2 µM.
Data set [23] is described as follows: Activity at OSTalpha/OSTbeta in human Caco2 cells assessed as drug transport from basolateral to apical side at 2 uM in presence of bromosulfophthalein relative to control. The class given is ADME, cell-based. As to conditions: caco-2, 2 µM.
Data set [24] is described as follows: Activity at OSTalpha/OSTbeta in human Caco2 cells assessed as drug transport from basolateral to apical side at 2 uM in presence of lithocholate acid relative to control. The class given is ADME, cell-based. As to conditions: caco-2, 2 µM.
Data set [25] is described as follows: Activity at OSTalpha/OSTbeta in human Caco2 cells assessed as drug transport from basolateral to apical side at 2 uM in presence of taurocholate relative to control. Type of data set: ADME, cell-based. As to conditions: caco-2, 2 µM.
Data set [26] in a line: Activity at OSTalpha/OSTbeta in human Caco2 cells assessed as drug transport from basolateral to apical side at 2 uM in presence of taurolithocholate relative to control. Type of data set: ADME, cell-based. As to conditions: caco-2, 2 µM.
Data set [27] in a line: Cmax in healthy human at 20 mg, po. As to conditions: in vivo.
A further data set deals with Homo sapiens. As to the kind of experiment: Total clearance in human at 40 mg, po. As to conditions: in vivo. The class given is ADME, organism-based.
A short description of data set [28]: Activity at OSTalpha/OSTbeta in human Caco2 cells assessed as drug transport from apical to basolateral side at 50 uM in presence of 100 uM taurolithocholate relative to control. The class given is ADME, cell-based. As to conditions: caco-2, 50 µM. In a few lines:
as §2

Take `COc1cc2nc(N3CCN(C(=O)c4ccco4)CC3)nc(N)c2cc1OC` [PRAZOSIN]: the efflux ratio at 2 µM came out at 34.5 in the data set with BCRP [1], 3.1 in data set [2] and 10.5 in data set [8]. The values for the Papp A→B at 2 µM (in [3]; with BCRP [7]; in [9]) were 3.92 ×10⁻⁶ cm/s, 1.31 ×10⁻⁶ cm/s and 4.32 ×10⁻⁶ cm/s, respectively. For the same compound, the Papp B→A at 2 µM stood at 13.6 ×10⁻⁶ cm/s in data set [4], 41.1 ×10⁻⁶ cm/s in [5] and 45.1 ×10⁻⁶ cm/s with BCRP [6].

For the compound `CC(C)c1nc(N(C)S(C)(=O)=O)nc(-c2ccc(F)cc2)c1/C=C/[C@@H](O)C[C@@H](O)CC(=O)[O-].CC(C)c1nc(N(C)S(C)(=O)=O)nc(-c2ccc(F)cc2)c1/C=C/[C@@H](O)C[C@@H](O)CC(=O)[O-].[Ca+2]` [ROSUVASTATIN CALCIUM], the Drug transport in [10] amounted to 338%; in data set [12], 27.9%; in data set [13], 32.7%; in data set [14] it was 43.9%; in data set [15] it was 35.1%; in data set [16], 38.1%. The Drug transport in [18] is 73.8%; in data set [19], 21.4%; in data set [20], 436%; in [22], 28.7%; in data set [23] it was 23.5%; in data set [24], 42.6%. Moreover, the results for the Drug transport in data set [25], in [26] and in data set [28] were 29.1%, 30.1% and 359%, respectively. The efflux ratio at 2 µM in the data set on BCRP [1] is 5.8; in data set [2], 1.1; in data set [8] it was 83.2. Further, the bioavailability in data set [11] worked out at 20%. Also, the figures for the Papp A→B at 2 µM (in data set [3]; in the data set with BCRP [7]; in data set [9]) were 0.25 ×10⁻⁶ cm/s, 0.28 ×10⁻⁶ cm/s and 0.43 ×10⁻⁶ cm/s, respectively. Moreover, in data set [17], the pKa was 4.2. In data set [21] (caco-2), this compound returned a Kd of 0.9985 µL/min/mg. Also, the Km at 0.5 h in [21] (human, Caco-2 cells) is 4.21 µM. Also, the Jmax in data set [21] (human, caco-2, 0.5 h) is recorded as 24.64 pmol/min/mg. Besides, the values for the Papp B→A at 2 µM (in data set [4]; in [5]; with BCRP [6]) were 0.49 ×10⁻⁶ cm/s, 20.7 ×10⁻⁶ cm/s and 1.63 ×10⁻⁶ cm/s, respectively. Further, the highest level in data set [27] (Cmax) was 6 nM. The compound further registered a CL with Homo sapiens of 70%.
